# S100A4 inh HTS: inhibitors of S100A4-myosin IIA peptide binding, primary screen, biochemical, fluorescence polarization, TAMRA-MyoIIA peptide. Protein S100-A4 (Homo sapiens), P26447. inhibition, % at 10.7 µM. hit rate 0.14% among 360,000;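 active = mean inhibition of at least 70% across replicates, with every replicate also reaching that level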
# Target sequence (P26447 whole entry, looked up): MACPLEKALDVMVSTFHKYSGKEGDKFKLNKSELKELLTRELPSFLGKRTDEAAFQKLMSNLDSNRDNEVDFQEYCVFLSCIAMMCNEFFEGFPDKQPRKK
#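 Test system: S100A4 monomer protein. Medium: HEPES buffer with Ca2+, pH 7.2. Reagent: fluorescent myosin IIA peptide, 5 nM. Compound dosing: single-point compound testing. Timing: 5 min between mix addition and reading. Benchmarks: DMSO neutral and TFP positive wells.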
# Ecoli rRNA inh: reduced GFP signal of wild-type E. coli, primary screen, bacterial rRNA inhibitor project, GFP/RFP fluorescence, OD600, single point | GFP signal change (wild-type ribosome), % (test concentration not listed) | AID 720706, 2013 | E. coli WT GFP vs humanized-ribosome RFP mutants, 24 h; stronger effect = lower value; DMSO median 0, no signal -100 | hit rate 1.6% among 350,000;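 active = significant combined selectivity score with lowered wild-type GFP, culture density cut under 30%, mutant RFP and density less affected; inactive = any of these conditions unmet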
# SIRT5 inh: SIRT5 desuccinylase inhibitors, primary screen, biochemical, fluorescence imaging, single point, set 5. NAD-dependent protein deacylase sirtuin-5, mitochondrial (Homo sapiens), Q9NXA8. Purified SirT5, succinyl-peptide AMC, trypsin-coupled fluorescence. inhibition, % at 15 µM. hit rate 1.1% among 330,000; in the data active = inhibition above about 15%
# Target sequence (Q9NXA8 whole entry, looked up): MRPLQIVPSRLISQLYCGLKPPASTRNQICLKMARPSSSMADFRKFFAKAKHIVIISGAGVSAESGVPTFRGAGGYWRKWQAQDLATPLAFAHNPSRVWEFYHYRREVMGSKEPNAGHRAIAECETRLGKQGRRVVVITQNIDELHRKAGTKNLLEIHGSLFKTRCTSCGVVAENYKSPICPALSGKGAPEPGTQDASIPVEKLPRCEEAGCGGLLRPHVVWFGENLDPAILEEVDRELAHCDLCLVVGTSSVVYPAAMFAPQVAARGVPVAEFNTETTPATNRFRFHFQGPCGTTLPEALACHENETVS
# Cneo AK release: Cryptococcus neoformans cell lysis inducers, primary screen, AK release luminescence, single concentration; C. neoformans lysis, adenylate kinase release luminescence, 4 h; normalised: neutral wells 0, clomiphene wells 100; lysis activity, % at 15 µM; hit rate 0.2% among 360,000;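 active = mean lysis activity across replicates of at least 80%, whatever share of replicates individually reach that level; inactive = mean lysis activity below 80%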
#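 Material: C. neoformans cells; Schedule: 4 h static compound exposure, 37 °C, read 1 h post-reagent; Measured by: adenylate kinase release luminescence; Read-out: signal increase indicating cell lysis; Controls: Clomiphene as positive lysis control.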
# PGC1a acetyl inh: inhibitors of PGC1a acetylation signal, primary screen, cell-based, U2OS, AlphaScreen, inhibitor mode. hit rate 0.17% among 350,000. inhibition, % at 15.6 µM. AlphaScreen anti-acetyl-lysine; with virally co-expressed GCN5 acetyltransferase. AID 651687, 2012;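 active = every replicate shows inhibition of at least 40%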;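 note: 0% = neutral control wells and 100% = positive control wells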
# C2C12 statin: suppressors of statin myotoxicity in C2C12 myotubes, primary screen, cell-based, single point, plate reader; C2C12 myotubes + simvastatin, ATP luminescence, 48 h; scaled: DMSO 0, geranylgeraniol control 100; hit rate 0.78% among 330,000; rescue of ATP level, % at 7.49 µM;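 active = mean ATP rescue above about 67%, or every replicate alone reaching that limit, limit read from the data, passing the limit was not always enough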;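 note: myotubes were challenged with 10 µM simvastatin during compound exposure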
# * = called active by the depositor; · = no result shown; + = active, no number. The list is not random: actives were taken first. Their share in the collection is about 3%.
SMILES,S100A4 inh HTS,Ecoli rRNA inh,SIRT5 inh,Cneo AK release,PGC1a acetyl inh,C2C12 statin
Cc1cccc(Oc2ccc(Cl)cc2N)c1,-1,-49,112*,-1,5,1
COC(=O)[C@@]12C[C@@H](CC(=O)NCc3ccccc3)C(=O)N(Cc3cccc4ccccc34)C1=CCC(C)(C)C2,2,-4,2,·,·,·
CCn1c(NCCO)nc2c(c1=O)C(C)(CC)Cc1ccccc1-2 (centres undefined),-4,-28*,-6,·,·,·
Cc1ccc(NS(=O)(=O)c2cccc(C(=O)Nc3cccnc3)c2)c(C)c1,-2,-45*,2,0,11,-5
O=C(NNC(=O)c1ccc(Cl)cc1Cl)c1csc(-c2cccnc2)n1,-22,1,-2,-8,·,2
COc1ccccc1NC(=S)NCC1CCCO1 (centres undefined),-1,9,1,2,-8,·
CNC(=O)C[C@H]1CC[C@@H]2[C@@H](COc3ccc(NC(=O)c4ccc(F)cc4)cc3C(=O)N2C)O1,·,-1,·,·,3,17
Cc1ccc(Cc2c(-c3ccccc3)nc3ccc(Br)cn23)cc1,0,3,-14,2,-7,28
C[C@@H]1CN([C@H](C)CO)C(=O)Cc2cc(NS(=O)(=O)c3ccccc3)ccc2O[C@@H]1CN(C)Cc1ccccc1,79*,-2,4,0,-5,42
Cc1ccc(-c2csc(NC(=O)c3ccc([N+](=O)[O-])o3)n2)cc1,12,-4,3,0,·,91*
C[C@@H]1CCCCO[C@H](CN(C)S(=O)(=O)c2ccc(F)cc2)[C@H](C)CN([C@H](C)CO)C(=O)c2cc(NC(=O)NC3CCCCC3)ccc2O1,15,0,7,0,-11,·
C[C@H](CO)N1C[C@H](C)[C@H](CN(C)S(=O)(=O)c2ccc(Cl)cc2)Oc2c(NC(=O)c3ccncc3)cccc2C1=O,-6,-9,0,2,9,-6
COC(=O)c1ccccc1-c1c2ccc(=N)cc-2oc2cc(N)ccc12,+,64,2,-1,1,-171
CCCC(=O)Nc1ccc2c(c1)OC[C@H](C)N(C(=O)c1ccccc1F)C[C@H](C)[C@@H](OC)CN(C)C2=O,-5,1,-2,·,-1,·
CN(Cc1c(C(=O)N/N=C/c2ccc(O)cc2)nnn1-c1nonc1N)c1ccccc1,2,-27*,6,-1,-5,-2
O=C(Nc1nc(-c2ccccc2)ns1)c1cccs1,-2,-38*,2,20,5,6
O=[N+]([O-])c1ccc2[nH]c(O)c(N=NC3CCS(=O)(=O)C3)c2c1 (centres undefined),-7,8,25*,0,4,·
COc1cccc(S(=O)(=O)NCc2ccc(C(=O)Nc3ccc(C)cc3)cc2)c1,·,·,·,-6,-1,95*
COc1ccccc1CNC(=O)CSc1ccccc1,-27,-13,2,·,·,·
Cc1cc(C=O)c(C)n1-c1cc(C(=O)O)cc(C(=O)O)c1,-2,17,20*,·,-2,·
Nc1nnc(CC(=O)N/N=C/c2ccc(-c3cccc(C(=O)O)c3)o2)s1,0,12,20*,1,6,·
COc1cccc(C(=O)NCC(=O)N2CCC(C)CC2)c1,·,·,·,-1,-1,99*
COc1cccc(NC(=O)N[C@H]2C=C[C@@H](CC(=O)N3CCOCC3)O[C@@H]2CO)c1,5,2,-1,-3,6,-15
Cc1noc(C)c1NC(=O)N[C@H]1CC[C@@H](CCNC(=O)C2CCOCC2)O[C@H]1CO,7,5,-1,-8,-5,2
COC(=O)C1=CN(Cc2ccc(OC)c(OC)c2)C=C(C(=O)OC)C1c1cccc(O)c1,-2,-1,-15,3,74*,17
SMILES,S100A4 inh HTS,Ecoli rRNA inh,SIRT5 inh,Cneo AK release,PGC1a acetyl inh,C2C12 statin
CCNC(=O)[C@H]1[C@H](CO)[C@H]2Cn3c(ccc(-c4ccccc4F)c3=O)[C@@H]1N2C(=O)CC,9,2,-14,-1,15,9
Cc1ccc(Cn2ccc(NC(=O)c3nn(C)cc3[N+](=O)[O-])n2)cc1,0,-2,-2,0,-145,6
C[C@@H]1CCCCO[C@H](CN(C)C(=O)Nc2cccc3ccccc23)[C@H](C)CN([C@H](C)CO)C(=O)c2cc(NS(=O)(=O)c3ccc(Cl)cc3)ccc2O1,-11,2,6,-2,2,25
CCOC(=O)C1(Cc2ccccc2)CCCN(C2CCN(C(C)=O)CC2)C1 (centres undefined),-39,15,23*,0,3,1
CCCCCCCCN1C(=O)[C@H](CC(=O)NCCCN2CCCC2=O)C[C@@]2(C(=O)OC)CC(C)(C)CC=C12,1,0,19*,·,·,·
COc1ccc2c(c1)CCc1c(C(=O)N(C)c3ccccc3)noc1-2,-5,-43*,-2,-4,5,-14
COc1ccc(S(=O)(=O)Nc2ccc3c(c2)C(=O)N([C@@H](C)CO)C[C@H](C)[C@H](CN(C)S(=O)(=O)c2cccs2)OCCCC[C@H](C)O3)cc1,-23,2,15*,0,-3,7
COc1cccc(C(=O)Nc2ccc3c(c2)OC[C@@H](C)N(CC2CC2)C[C@H](C)[C@H](OC)CN(C)C3=O)c1,9,-1,-1,-1,5,8
COc1cc(O)c2c(c1)oc(=O)c1c3cc(O)c(O)cc3oc21,0,·,23*,1,6,·
Cc1ccc(S(=O)(=O)N[C@@H]2CC[C@@H](CC(=O)N3CCC(Cc4ccccc4)CC3)O[C@H]2CO)cc1,12,4,-3,-2,-14,13
CN(C)CCN(C(=O)c1ccc2ccccc2c1)c1nc2c(F)cccc2s1,35,-5,-2,0,0,120*
CC(C)C[C@H](NC(=O)C1CCN(C(=O)[C@H](Cc2ccccc2)NC(=O)OC(C)(C)C)CC1)C(=O)O,-2,3,22*,-1,·,-15
O=C(NC1CCC1)[C@H]1[C@H](CO)[C@H]2Cn3c(ccc(-c4ccccc4)c3=O)[C@@H]1N2CC1CC1,17,-3,-4,2,·,21
CN(C)CC#Cc1ccc([C@@H]2[C@@H](CO)N3C(=O)CN(C(=O)c4cccnc4)C[C@@H]23)cc1,-1,3,-4,·,9,·
O=C(NC1CCCCC1)C1c2ccccc2OCC(=O)N1Cc1ccco1 (centres undefined),32,0,16*,·,·,·
C[C@@H]1CN([C@H](C)CO)C(=O)c2cc(NC(=O)NC3CCCCC3)ccc2O[C@@H]1CN(C)C(=O)Nc1ccccc1,-4,0,2,-5,3,23
O=C(c1cccnc1)N1C[C@H]2[C@@H](c3ccccc31)[C@H](CO)N2C(=O)C1CCOCC1,10,5,-1,-5,7,-20
Cc1ccc(N=C2C(=O)Nc3c(C)cccc32)cc1,-3,10,1,-1,0,18
